Data: ChEMBL document CHEMBL1139751, “Discovery of small molecule inhibitors of integrin alphavbeta3 through structure-based virtual screening” (Bioorg Med Chem Lett, 2006)
Calls of active or inactive are those of the source. The calls are words filed in the database; no cut-off is given here.

Legend:
Integrin alpha-V/beta-3 = Integrin alpha-V/beta-3 (Homo sapiens, UniProt P05106+P06756); test: Inhibition of integrin alphavbeta3 mediated cell adhesion of human M21 cells to vitronectin; type: cell-based
Method in brief: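 Non-tissue-culture plastic 96-well plates were coated overnight with 2 µg/ml vitronectin. M21 cells were seeded with or without graded compound concentrations and allowed to adhere for 1 h at 37 °C. Adherent cells were fixed and stained, and the plates were read at 570 nm. Inhibition was calculated with compound-free wells as 100% adhesion.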

M21 [1] = test: Inhibition of human M21 cell migration assessed by measuring migration distance after 16 hrs at 30 uM by scrape motility assay; type: functional
Method in brief: (§1)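 Scrape motility assay with M21 melanoma cells on vitronectin-coated plates, treated with compound at 7.5, 15.0 or 30.0 µM. Migration distance was measured by phase-contrast microscopy at 8 h or 16 h. Percent inhibition was taken against untreated cells. Means ± SD of nine determinations from three independent experiments.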

HUVEC = test: Inhibition of bFGF-induced capillary-like structure formation in HUVECs at 30 uM after 6 hrs; type: functional, cell-based; settings: Homo sapiens
Method in brief: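 HUVECs in ECM gel stimulated with 100 ng/ml bFGF, with or without compound, for 6 h. PBS served as the unstimulated control. Capillary-like structures were viewed by phase-contrast microscopy.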

M21 [2] = test: Inhibition of human M21 cell migration after 8 hrs at 30 uM by scrape motility assay; type: functional; settings: M21, 8 h; method in brief: as §1
M21 [3] = test: Inhibition of human M21 cell migration assessed by measuring migration distance after 8 hrs at 7.5 uM by scrape motility assay; type: functional; method in brief: as §1
M21 [4] = test: Inhibition of human M21 cell migration assessed by measuring migration distance after 8 hrs at 15 uM by scrape motility assay; type: functional; method in brief: as §1
M21 [5] = test: Inhibition of human M21 cell migration assessed by measuring migration distance after 8 hrs at 30 uM by scrape motility assay; type: functional; method in brief: as §1
M21 [6] = test: Inhibition of human M21 cell migration after 8 hrs at 15 uM by scrape motility assay; type: functional; settings: M21, 8 h; method in brief: as §1
M21 [7] = test: Inhibition of human M21 cell migration after 8 hrs at 7.5 uM by scrape motility assay; type: functional; settings: M21, 8 h; method in brief: as §1
M21 [8] = test: Inhibition of human M21 cell migration at 15 uM after 16 hrs by scrape motility assay; type: functional; settings: M21, 16 h; method in brief: as §1
M21 [9] = test: Inhibition of human M21 cell migration at 30 uM after 16 hrs by scrape motility assay; type: functional; settings: M21, 16 h; method in brief: as §1
M21 [10] = test: Inhibition of human M21 cell migration at 7.5 uM after 16 hrs by scrape motility assay; type: functional; settings: M21, 16 h; method in brief: as §1
M21 [11] = test: Inhibition of human M21 cell migration assessed by measuring migration distance after 16 hrs at 7.5 uM by scrape motility assay; type: functional; method in brief: as §1
M21 [12] = test: Inhibition of human M21 cell migration assessed by measuring migration distance after 16 hrs at 15 uM by scrape motility assay; type: functional; method in brief: as §1

Sequence of Integrin alpha-V/beta-3 (P05106 27-788 limits assumed): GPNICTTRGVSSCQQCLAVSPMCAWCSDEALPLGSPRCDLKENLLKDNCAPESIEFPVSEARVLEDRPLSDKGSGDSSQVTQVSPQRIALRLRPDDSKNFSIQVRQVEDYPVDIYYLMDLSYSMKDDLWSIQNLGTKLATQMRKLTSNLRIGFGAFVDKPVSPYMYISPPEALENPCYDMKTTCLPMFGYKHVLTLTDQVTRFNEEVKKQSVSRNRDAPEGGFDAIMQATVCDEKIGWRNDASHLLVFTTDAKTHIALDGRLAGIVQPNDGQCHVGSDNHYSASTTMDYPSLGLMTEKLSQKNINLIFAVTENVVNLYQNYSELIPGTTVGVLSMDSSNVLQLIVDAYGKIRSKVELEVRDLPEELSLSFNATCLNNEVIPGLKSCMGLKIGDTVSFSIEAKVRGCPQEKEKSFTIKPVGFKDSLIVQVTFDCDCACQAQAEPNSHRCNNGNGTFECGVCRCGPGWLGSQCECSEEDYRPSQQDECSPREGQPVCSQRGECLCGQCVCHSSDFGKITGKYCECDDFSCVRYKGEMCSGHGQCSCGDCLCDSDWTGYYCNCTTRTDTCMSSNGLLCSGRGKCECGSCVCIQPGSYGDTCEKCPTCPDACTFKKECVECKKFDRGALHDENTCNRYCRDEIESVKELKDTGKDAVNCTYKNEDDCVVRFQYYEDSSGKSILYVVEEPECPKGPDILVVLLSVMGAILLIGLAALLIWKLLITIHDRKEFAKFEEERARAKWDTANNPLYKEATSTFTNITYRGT
Sequence of Integrin alpha-V/beta-3 (P06756 31-889 limits assumed): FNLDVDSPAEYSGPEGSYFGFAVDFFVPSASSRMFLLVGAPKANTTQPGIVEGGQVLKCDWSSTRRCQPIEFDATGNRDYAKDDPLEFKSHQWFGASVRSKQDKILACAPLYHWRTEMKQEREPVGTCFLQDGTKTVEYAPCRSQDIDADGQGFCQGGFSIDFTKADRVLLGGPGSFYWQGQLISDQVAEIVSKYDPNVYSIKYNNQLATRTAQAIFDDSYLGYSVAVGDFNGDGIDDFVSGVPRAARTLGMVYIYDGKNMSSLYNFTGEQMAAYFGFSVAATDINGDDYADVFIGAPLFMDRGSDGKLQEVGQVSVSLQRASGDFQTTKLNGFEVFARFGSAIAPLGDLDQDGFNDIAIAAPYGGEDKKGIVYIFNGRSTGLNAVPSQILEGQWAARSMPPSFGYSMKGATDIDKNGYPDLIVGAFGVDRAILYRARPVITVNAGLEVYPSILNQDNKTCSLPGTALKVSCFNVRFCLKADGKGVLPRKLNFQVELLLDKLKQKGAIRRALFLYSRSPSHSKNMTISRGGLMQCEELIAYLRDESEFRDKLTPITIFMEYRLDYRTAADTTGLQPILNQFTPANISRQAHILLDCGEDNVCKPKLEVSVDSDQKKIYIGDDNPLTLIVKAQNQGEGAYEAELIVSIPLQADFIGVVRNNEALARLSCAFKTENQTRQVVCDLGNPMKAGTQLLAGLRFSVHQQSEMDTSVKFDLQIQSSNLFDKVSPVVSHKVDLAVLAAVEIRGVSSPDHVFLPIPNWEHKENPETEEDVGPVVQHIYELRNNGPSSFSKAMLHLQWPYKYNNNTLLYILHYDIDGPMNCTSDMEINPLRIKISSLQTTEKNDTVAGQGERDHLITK
Sequence of Integrin alpha-V/beta-3 (P06756 891-1048 limits assumed): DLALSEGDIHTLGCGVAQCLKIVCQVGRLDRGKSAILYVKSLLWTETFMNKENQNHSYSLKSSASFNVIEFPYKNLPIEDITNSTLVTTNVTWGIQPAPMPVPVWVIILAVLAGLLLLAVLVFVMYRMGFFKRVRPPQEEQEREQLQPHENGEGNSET

| IC50 (Integrin alpha-V/beta-3) | SMILES | other results |
| --- | --- | --- |
| > 200 µM | CCOc1ccccc1N=C(N)N=C(N)N | – |
| 100 µM | NC(N)=NC(N)=Nc1cc(Cl)ccc1Cl | – |
| > 200 µM | Cc1ccc(Cl)cc1N=C(N)N=C(N)N | – |
| 191 µM | N=C(N)NC(=N)Nc1cccc(Cl)c1 | – |
| 127 µM | N=C(N)NC(=N)Nc1cc(C(F)(F)F)ccc1Cl | – |
| 180 µM | O=C(Nc1ccccc1C(=O)O)c1ccc(N2C(=O)c3ccc(Oc4ccc([N+](=O)[O-])cc4)cc3C2=O)cc1 | – |
| 33.5 µM | N=C(N)N=C(N)Nc1cc(Cl)cc(Cl)c1 | – |
| 178 µM | NC(N)=NC(N)=Nc1ccc(SC(F)F)cc1 | – |
| 137 µM | COc1cc(NS(=O)(=O)c2ccc(NC(=O)COc3ccc(Cl)cc3Cl)cc2)nc(OC)n1 | – |
| 66.9 µM | N=C(N)NC(=N)Nc1ccc(Cl)cc1Cl | – |
| > 200 µM | N=C(N)NC(=N)Nc1ccccc1Cl | – |
| 39.5 µM | N=C(N)NC(=N)Nc1cc(C(F)(F)F)cc(C(F)(F)F)c1 | – |
| 38.5 µM | N=C(N)NC(=N)Nc1ccc(Cl)c(Cl)c1 | Activity (M21 [1]): 16.7 um; Activity (HUVEC): Active; inhibition at 30 µM (M21 [2]): 96.4%; Activity (M21 [3]): 27.8 um; Activity (M21 [4]): 8.3 um; Activity (M21 [5]): 1.1 um; inhibition at 15 µM (M21 [6]): 73.1%; inhibition at 7.5 µM (M21 [7]): 9.1%; inhibition at 15 µM (M21 [8]): 67.4%; inhibition at 30 µM (M21 [9]): 86%; inhibition at 7.5 µM (M21 [10]): 39.5%; Activity (M21 [11]): 72.2 um; Activity (M21 [12]): 38.9 um |
| 87.3 µM | N=C(N)NC(=N)Nc1cccc(Cl)c1Cl | – |
| 132 µM | CCOc1cc(/C=c2\sc3nc4c(C)cccc4n3c2=O)cc(Br)c1OCC(=O)O | – |
| 162 µM | Cn1cnnc1SCC(=O)Nc1ccc(-c2nc3ccc(NC(=O)CSc4nncn4C)cc3o2)c(O)c1 | – |
| 97.3 µM | N=C(N)NC(=N)Nc1ccc(F)c(Cl)c1 | – |
| > 200 µM | CSc1cccc(NC(=N)NC(=N)N)c1 | – |
| > 200 µM | CSc1ccccc1N=C(N)N=C(N)N | – |
| > 200 µM | CCOC(=O)c1cccc(N=C(N)N=C(N)N)c1 | – |
| 143 µM | COc1cc(/C=C2\C(=O)N(c3ccc(C(=O)O)cc3)N=C2C)ccc1OC(=O)c1ccccc1 | – |
| > 200 µM | N=C(N)NC(=N)Nc1ccccc1 [PHENYL BIGUANIDE] | – |
| 53.5 µM | COc1cc(NS(=O)(=O)c2ccc(N/C=C3\C(=O)N(c4ccc(I)cc4)N=C3C)cc2)nc(OC)n1 | – |
| 101 µM | N=C(N)NC(=N)Nc1ccc(SC(F)(F)F)cc1 | – |

| SMILES | IC50 (Integrin alpha-V/beta-3) | other results |
| --- | --- | --- |
| N=C(N)NC(=N)Nc1ccc(Cl)cc1 [4-CHLOROPHENYLBIGUANIDE] | 149 µM | – |
